According to ChEMBL document CHEMBL1138691, “Substituted furo[3,2-b]pyridines: novel bioisosteres of 5-HT 1F receptor agonists” (Bioorg Med Chem Lett, 2004):

Assays:
[1] = Ratio of the Ki value for human 5-HT1D receptor versus human 5-HT1F receptor
How it was run: (§1)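 Selectivity ratio: Ki at human 5-HT1A, 5-HT1B or 5-HT1D receptor divided by Ki at human 5-HT1F receptor. Each Ki from radioligand binding in cell lines expressing the relevant human receptor, derived from two or more experiments.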

[2] = Ratio of the Ki value for human 5-HT1A receptor versus human 5-HT1F receptor; how it was run: as §1
[3] = Ratio of the Ki value for human 5-HT1B receptor versus human 5-HT1F receptor; how it was run: as §1
[4] = target: T1, 5-hydroxytryptamine receptor 1F (Homo sapiens, UniProt P30939); assay: In vitro binding affinity for human 5-hydroxytryptamine 1F receptor
T1 sequence (P30939 whole entry): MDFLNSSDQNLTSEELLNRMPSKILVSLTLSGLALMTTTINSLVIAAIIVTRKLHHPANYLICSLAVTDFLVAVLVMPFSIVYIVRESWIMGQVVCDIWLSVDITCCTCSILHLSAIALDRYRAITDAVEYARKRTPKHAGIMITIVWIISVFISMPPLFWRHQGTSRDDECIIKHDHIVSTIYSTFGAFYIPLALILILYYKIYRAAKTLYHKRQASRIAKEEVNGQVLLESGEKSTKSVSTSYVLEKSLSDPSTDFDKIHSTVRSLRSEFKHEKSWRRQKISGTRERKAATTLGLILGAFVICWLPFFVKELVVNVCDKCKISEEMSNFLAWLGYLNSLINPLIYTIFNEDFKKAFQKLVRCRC
How it was run: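 Radioligand binding in cell lines expressing the human 5-HT receptor; Ki reported as mean of three or more experiments with SEM.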

[5] = target: T1, 5-hydroxytryptamine receptor 1F; assay: Concentration required for stimulation of [35S]GTP-gamma-S, binding in mouse LM(tk-1) cells expressing the human 5-hydroxytryptamine 1F receptor; assay type: functional, cell-based
How it was run: (§2)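 [35S]GTP-γ-S binding stimulated in mouse LM(tk-) cells expressing human 5-HT1F receptor; means of at least two separate experiments, each run in triplicate, with SEM.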

[6] = target: Serotonin (5-HT) receptor (Homo sapiens) (UniProt P30939+P41595+Q13639+P28222+P46098+P08908+P28221+P28223+P28335+P28566+P34969+P50406+P47898+A5X5Y0+O95264+Q70Z44+Q8WXA8); assay: Maximum stimulation of [35S]GTP-gamma-S, binding expressed relative to the maximal effect of 5-hydroxytryptamine; assay type: functional; how it was run: as §2

Compound | Selectivity ratio [1] | Selectivity ratio [2] | Selectivity ratio [3] | Ki [4] | EC50 [5] | Emax [6]
CN1CCC(c2c[nH]c3ccc(NC(=O)c4ccc(F)cc4)nc23)CC1 | 960 | 7.3 | 160 |  |  | 
CN1CCC(c2c[nH]c3ccc(NC(=O)c4ccc(F)cc4)cc23)CC1 | 86 | 7 | 85 | 1.6 nM |  | 
CN1CCC(c2coc3ccc(NC(=O)c4c(F)cc(F)cc4F)nc23)CC1 | 62 | 57 | 181 | 2.3 nM | 91.7 nM | 87%
CN1CCC(c2coc3ccc(NC(=O)c4ccc(F)cc4)nc23)CC1 | > 1000 | 134 | > 1000 | 3.1 nM | 66 nM | 88%
Cc1oc2ccc(NC(=O)c3ccc(F)cc3)nc2c1CCN(C)C | 19 | 65 | 42 | 13.5 nM |  | 
Cc1[nH]c2ccc(NC(=O)c3ccc(F)cc3)cc2c1CCN(C)C | 200 | 32 | 130 | 8.2 nM |  | 
CN1CCC(c2coc3ccc(NC(=O)c4ccc(F)cc4Cl)nc23)CC1 | 165 | 47 | 177 | 3 nM | 27.7 nM | 92%
CN1CCC(c2coc3ccc(NC(=O)c4c(F)cccc4Cl)nc23)CC1 | 31 | 103 | 164 | 2.9 nM | 68.7 nM | 87%
